These results are taken from ChEMBL document CHEMBL1212875, “Improved inhibition of the histone acetyltransferase PCAF by an anacardic acid derivative” (Bioorg Med Chem, 2010).

By inhibition is commonly meant the percentage by which the read-out fell short of the control. The term IC50 denotes the concentration that gives 50% inhibition.

Assay [1] concerns the target T1, Histone acetyltransferase KAT2B (Homo sapiens, UniProt Q92831). Nature of the assay: Inhibition of human recombinant histone acetyltransferase PCAF by ELISA. The gist of the method: (§1)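 Indirect ELISA. Biotinylated histone H4 peptide (300 nM coating) captured on streptavidin wells. Recombinant human PCAF (240 nM solution) preincubated 15 min with inhibitor in 100 mM HEPES pH 7.4, 0.1% BSA, 0.16% Triton X-100. Reaction started with Ac-CoA (40 µM solution) for 15 min. Detection by anti-acetyl-Lys antibody, HRP secondary, TMB, A450. No-inhibitor wells = 100%, no-Ac-CoA = 0%. Triplicate; DMSO stocks.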
Background: An ELISA detects its analyte on a solid surface through an enzyme-linked reagent.

The target in assay [2] is T1, Histone acetyltransferase KAT2B. Nature of the assay: Inhibition of human recombinant histone deacetylase PCAF at 1 mM by ELISA. Put shortly: as §1
Target sequence in this assay (Q92831 whole entry, looked up): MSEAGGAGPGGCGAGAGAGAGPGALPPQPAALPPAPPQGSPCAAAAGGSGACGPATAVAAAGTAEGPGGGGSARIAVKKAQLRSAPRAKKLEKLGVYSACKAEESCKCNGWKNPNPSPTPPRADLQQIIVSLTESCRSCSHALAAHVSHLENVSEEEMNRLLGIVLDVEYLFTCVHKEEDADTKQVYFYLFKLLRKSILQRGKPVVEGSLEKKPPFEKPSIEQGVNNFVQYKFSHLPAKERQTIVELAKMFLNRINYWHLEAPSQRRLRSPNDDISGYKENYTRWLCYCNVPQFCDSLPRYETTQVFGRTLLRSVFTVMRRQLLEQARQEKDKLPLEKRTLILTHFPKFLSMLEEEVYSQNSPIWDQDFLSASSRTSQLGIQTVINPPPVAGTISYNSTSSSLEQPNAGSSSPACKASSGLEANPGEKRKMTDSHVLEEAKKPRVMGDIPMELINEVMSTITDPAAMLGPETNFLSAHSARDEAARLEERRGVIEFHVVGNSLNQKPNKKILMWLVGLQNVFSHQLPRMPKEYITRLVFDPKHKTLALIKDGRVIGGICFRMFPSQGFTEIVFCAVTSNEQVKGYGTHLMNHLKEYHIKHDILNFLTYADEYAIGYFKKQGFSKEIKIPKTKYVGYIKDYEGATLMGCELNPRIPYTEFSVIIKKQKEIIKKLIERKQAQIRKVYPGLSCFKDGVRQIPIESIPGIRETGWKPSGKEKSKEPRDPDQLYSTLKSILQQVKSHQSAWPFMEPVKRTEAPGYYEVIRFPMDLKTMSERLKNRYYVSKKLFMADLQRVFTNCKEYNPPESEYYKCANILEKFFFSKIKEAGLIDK
For assay [3] the target is unchanged. Nature of the assay: Inhibition of […] in human HepG2 cells assessed as decrease in SAHA-induced histone H4 acetylation levels at 30 uM after 24 hrs by Western blotting. Format: cell-based. The gist of the method: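 HepG2 cells in DMEM with 10% heat-inactivated FBS at 37 °C, 5% CO2; grown to ~70% confluency, FBS-starved 16 h, then treated 24 h with 5 µM SAHA plus inhibitor at sub-toxic concentrations. Histones extracted, ~5 µg resolved by SDS-PAGE, immunoblotted with anti-acetyl-histone H4; densitometry with Coomassie loading check. Levels relative to untreated cells (100%), mean ± SEM of three independent experiments.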
For orientation: In western blotting, separated proteins are transferred to a membrane and probed.
Target sequence in this assay (Q92831 whole entry, looked up): as above

Assay [4] has the same target. Nature of the assay: Inhibition of histone acetyltransferase PCAF in human HepG2 cells assessed as decrease in SAHA-induced histone H4 acetylation levels at 60 uM after 24 hrs by Western blotting.
Target sequence in this assay (Q92831 whole entry, looked up): as above

Active and inactive are the calls of the source. No cut-off for these calls is given here.

In the case of `COc1ccccc1OCCCc1cccc(O)c1C(=O)O`, the inhibition result in assay [1] was “Active”. For `C=CC/C=C\C/C=C\CCCCCCCc1cccc(O)c1C(=O)O` [ANACARDIC ACID], the IC50 in assay [1] is 1000 µM. Besides, the inhibition result in assay [1], in assay [3] and in assay [4] was “Active” throughout. Further, the inhibition in assay [2] was 40%. For `CCCCCCCCCCc1cc(O)cc(O)c1C(=O)O`, in assay [1], the inhibition entry was “Active”. `O=C(O)c1c(O)cccc1OCc1ccccc1`: the inhibition in assay [2] came to 20%.

With `CCCCCCCc1ccc(CCc2cccc(O)c2C(=O)O)cc1`, the inhibition entry in assay [1] was “Active”. With `CCCCCCCCCCCCCCCc1cc(O)cc(O)c1C(=O)O`, the inhibition entry in assay [1] is “Active”. `CCCCCOc1ccc(/C=C\c2cccc(O)c2C(=O)O)cc1`: the IC50 in assay [1] was found to be 662 µM. For the same compound, the inhibition result in assay [3] and in assay [4] was “Active” in each case. For the compound `CCCCCOc1ccc(CCc2cccc(O)c2C(=O)O)cc1`, in assay [1], the inhibition entry was “Active”. Same read-out and setting: next, `CCCCCCCCCCCCCCOc1cccc(O)c1C(=O)O`: “Active”. Still for that read-out and setting: the value for `CCCCCCCCCCc1cccc(O)c1C(=O)O` was “Active”.
